Converted amounts (≈) assume the structure as drawn. The source made the active and inactive calls. No cut-off for these calls is given here.
tested on: Pichia kudriavzevii; assay: Antifungal activity against Candida krusei ATCC 6258 assessed as decrease in fungal cell growth at 0.78 to 12.5 mg/L incubated for 24 hrs by CLSI broth dilution method; assay type: functional; conditions: ATCC 6258, 24 h
Summary of the method: (§1)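 Yeast broth dilution in RPMI 1640 with 2% glucose, compounds in DMSO. Yeasts pre-grown on Sabouraud dextrose agar. Growth read after 35 °C, 24 h.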

MIC [µg/mL] | SMILES
12.5 (≈ 50.6 µM) | C[Si]1(C)OB(O)c2ccc(Cl)c(Cl)c21
200 (≈ 813 µM) | C[Si]1(C)OB(O)c2ccc(C(F)(F)F)cc21

tested on: Enterobacter cloacae; assay: Antibacterial activity against Enterobacter cloacae DSM 6234 assessed as fold reduction of MIC in presence of efflux pump inhibitor PAbetaN incubated for 18 hrs by broth microdilution method; assay type: functional; conditions: not given
Summary of the method: (§2)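 MICs determined with and without PAβN at 50 mg/L in Mueller-Hinton broth containing 1 mM MgSO₄. 2-fold serial dilutions per CLSI. Fold change taken from the paired MICs after 35 °C, 18 h.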

SMILES | fold change (FC)
C[Si]1(C)OB(O)c2ccc(Cl)c(Cl)c21 | 64
C[Si]1(C)OB(O)c2ccc(C(F)(F)F)cc21 | 16

tested on: Escherichia coli; assay: Antibacterial activity against Escherichia coli ATCC 25922 measured after 18 hrs by CLSI broth dilution method; assay type: functional; conditions: ATCC 25922, 18 h
Summary of the method: (§3)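 Broth MIC in Mueller-Hinton II broth following CLSI, compounds dissolved in DMSO. Strains subcultured twice on tryptic soy agar before testing. Growth read after 35 °C, 18 h.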

MIC [µg/mL] | SMILES
400 (≈ 1620 µM) | C[Si]1(C)OB(O)c2ccc(Cl)c(Cl)c21
> 400 | C[Si]1(C)OB(O)c2ccc(C(F)(F)F)cc21

tested on: Saccharomyces cerevisiae; assay: Antifungal activity against Saccharomyces cerevisiae ATCC 9763 diameter of zone inhibition incubated for 24 hrs by CLSI disc diffusion method; assay type: functional; conditions: not given
Summary of the method: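 Disc-diffusion run on Mueller-Hinton II agar with 2% glucose and 0.5 mg/L methylene blue, using compounds in DMSO. Yeast was precultured on Sabouraud dextrose agar (24–48 h, 30 °C). Zones read after 24 h at 35 °C.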

SMILES | diameter of the inhibition zone (DIZ) [mm]
C[Si]1(C)OB(O)c2ccc(Cl)c(Cl)c21 | 36
C[Si]1(C)OB(O)c2ccc(C(F)(F)F)cc21 | 15

tested on: Serratia marcescens; assay: Antibacterial activity against Serratia marcescens ATCC 13880 assessed as fold reduction of MIC in presence of efflux pump inhibitor PAbetaN incubated for 18 hrs by broth microdilution method; assay type: functional; conditions: not given; summary of the method: as §2

SMILES | fold change (FC)
C[Si]1(C)OB(O)c2ccc(Cl)c(Cl)c21 | 32
C[Si]1(C)OB(O)c2ccc(C(F)(F)F)cc21 | 2

tested on: Staphylococcus aureus; assay: Bactericidal activity against Staphylococcus aureus ATCC 6538P measured after 18 hrs by CLSI broth dilution method; assay type: functional; conditions: not given
Summary of the method: (§4)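 Strains stored at -80 °C and subcultured twice on tryptic soy agar before testing. Compounds dissolved in DMSO. […] MBC then determined per CLSI recommendations.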

SMILES | MBC [µg/mL]
C[Si]1(C)OB(O)c2ccc(Cl)c(Cl)c21 | 100 (≈ 405 µM)
C[Si]1(C)OB(O)c2ccc(C(F)(F)F)cc21 | 100 (≈ 406 µM)

tested on: Stenotrophomonas maltophilia; assay: Antibacterial activity against Stenotrophomonas maltophilia ATCC 13637 assessed as diameter of zone inhibition measured after 18 hrs by CLSI disc diffusion method; assay type: functional; conditions: not given
Summary of the method: (§5)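 Disc diffusion on Mueller-Hinton II agar. Compounds dissolved in DMSO. Strains stored at -80 °C and subcultured twice on tryptic soy agar before testing. Inhibition zones read after 35 °C, 18 h.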

SMILES | diameter of the inhibition zone (DIZ) [mm]
C[Si]1(C)OB(O)c2ccc(Cl)c(Cl)c21 | 13
C[Si]1(C)OB(O)c2ccc(C(F)(F)F)cc21 | 14

tested on: Candida tropicalis; assay: Antifungal activity against Candida tropicalis IBA 171 assessed as decrease in fungal cell growth at 0.78 to 12.5 mg/L incubated for 24 hrs by CLSI broth dilution method; assay type: functional; conditions: IBA 171, 24 h; summary of the method: as §1

MIC [µg/mL] | SMILES
3.12 (≈ 12.7 µM) | C[Si]1(C)OB(O)c2ccc(Cl)c(Cl)c21
25 (≈ 102 µM) | C[Si]1(C)OB(O)c2ccc(C(F)(F)F)cc21

tested on: Enterococcus faecalis; assay: Bactericidal activity against Enterococcus faecalis ATCC 29212 measured after 18 hrs by CLSI broth dilution method; assay type: functional; conditions: ATCC 29212, 18 h; summary of the method: as §4

SMILES | MBC [µg/mL]
C[Si]1(C)OB(O)c2ccc(Cl)c(Cl)c21 | 400 (≈ 1620 µM)
C[Si]1(C)OB(O)c2ccc(C(F)(F)F)cc21 | 50 (≈ 203 µM)

tested on: Staphylococcus epidermidis; assay: Bactericidal activity against Staphylococcus epidermidis ATCC 12228 measured after 18 hrs by CLSI broth dilution method; assay type: functional; conditions: ATCC 12228, 18 h; summary of the method: as §4

SMILES | MBC [µg/mL]
C[Si]1(C)OB(O)c2ccc(Cl)c(Cl)c21 | 50 (≈ 202 µM)
C[Si]1(C)OB(O)c2ccc(C(F)(F)F)cc21 | 50 (≈ 203 µM)

tested on: Enterobacter cloacae; assay: Antibacterial activity against Enterobacter cloacae DSM 6234 assessed as diameter of zone inhibition measured after 18 hrs by CLSI disc diffusion method; assay type: functional; conditions: not given; summary of the method: as §5

SMILES | diameter of the inhibition zone (DIZ)
C[Si]1(C)OB(O)c2ccc(Cl)c(Cl)c21 | inactive
C[Si]1(C)OB(O)c2ccc(C(F)(F)F)cc21 | inactive

tested on: Candida albicans; assay: Antifungal activity against Candida albicans ATCC 90028 assessed as decrease in fungal cell growth at 0.78 to 12.5 mg/L incubated for 24 hrs by CLSI broth dilution method; assay type: functional; conditions: ATCC 90028, 24 h; summary of the method: as §1

MIC [µg/mL] | SMILES
12.5 (≈ 50.6 µM) | C[Si]1(C)OB(O)c2ccc(Cl)c(Cl)c21
50 (≈ 203 µM) | C[Si]1(C)OB(O)c2ccc(C(F)(F)F)cc21

tested on: Saccharomyces cerevisiae; assay: Antifungal activity against Saccharomyces cerevisiae ATCC 9763 assessed as decrease in fungal cell growth at 0.78 to 12.5 mg/L incubated for 24 hrs by CLSI broth dilution method; assay type: functional; conditions: ATCC 9763, 24 h
Summary of the method: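 Yeast strain subcultured on Sabouraud dextrose agar for 24–48 h at 30 °C before testing. Compounds dissolved in DMSO.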

MIC [µg/mL] | SMILES
6.25 (≈ 25.3 µM) | C[Si]1(C)OB(O)c2ccc(Cl)c(Cl)c21
200 (≈ 813 µM) | C[Si]1(C)OB(O)c2ccc(C(F)(F)F)cc21

tested on: Pseudomonas aeruginosa; assay: Antibacterial activity against Pseudomonas aeruginosa ATCC 27853 assessed as diameter of zone inhibition measured after 18 hrs by CLSI disc diffusion method; assay type: functional, organism-based; conditions: not given; summary of the method: as §5

SMILES | diameter of the inhibition zone (DIZ)
C[Si]1(C)OB(O)c2ccc(Cl)c(Cl)c21 | inactive
C[Si]1(C)OB(O)c2ccc(C(F)(F)F)cc21 | inactive

tested on: Pseudomonas aeruginosa; assay: Antibacterial activity against Pseudomonas aeruginosa ATCC 27853 assessed as fold reduction of MIC in presence of efflux pump inhibitor PAbetaN incubated for 18 hrs microdilution method; assay type: functional; conditions: not given; summary of the method: as §2

SMILES | fold change (FC)
C[Si]1(C)OB(O)c2ccc(Cl)c(Cl)c21 | 64
C[Si]1(C)OB(O)c2ccc(C(F)(F)F)cc21 | 8

tested on: Acinetobacter baumannii; assay: Antibacterial activity against Acinetobacter baumannii ATCC 19606 assessed as fold reduction of MIC in presence of efflux pump inhibitor PAbetaN incubated for 18 hrs by broth microdilution method; assay type: functional; conditions: not given; summary of the method: as §2

SMILES | fold change (FC)
C[Si]1(C)OB(O)c2ccc(Cl)c(Cl)c21 | 8
C[Si]1(C)OB(O)c2ccc(C(F)(F)F)cc21 | 16

tested on: Staphylococcus epidermidis; assay: Antibacterial activity against Staphylococcus epidermidis ATCC 12228 measured after 18 hrs by CLSI broth dilution method; assay type: functional; conditions: ATCC 12228, 18 h; summary of the method: as §3

MIC [µg/mL] | SMILES
6.25 (≈ 25.3 µM) | C[Si]1(C)OB(O)c2ccc(Cl)c(Cl)c21
25 (≈ 102 µM) | C[Si]1(C)OB(O)c2ccc(C(F)(F)F)cc21
